Bioassay records: PubChem BioAssay, Broad Institute
Rows were chosen to be rich in hits. Some 2.9% of all compounds tested hit in one or more screens of this group.
C2C12 statin: protects C2C12 myotubes from simvastatin toxicity. 330,000 compounds, 0.78% hits. rescue of ATP level, % at 7.49 µM. AID 602340. ATP luminescence, 48 h; scaled: DMSO 0, geranylgeraniol control 100;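 active = mean ATP rescue above about 67%, or every replicate alone reaching that limit, limit read from the data, passing the limit was not always enough; inconclusive = no clear call, values can overlap the other calls; inactive = mean under the limit and some replicate under it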;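 also: myotubes were challenged with 10 µM simvastatin during compound exposure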
DENV2 CPE rescue: DENV2-induced cell death inhibition. DENV2-infected cells, cytopathic effect rescue, plate reader. 350,000 compounds, 1.7% hits. CPE inhibition, % at 9.99 µM; in the data active = CPE inhibition above about 20%, passing the limit was not always enough; inconclusive = no clear call, values can overlap the other calls; tested in BHK-21 cells
PGC1a acetyl inh: PGC1a acetylation modulation, inhibitor mode; U2OS PGC1a acetylation, AlphaScreen anti-acetyl-lysine; with virally co-expressed GCN5 acetyltransferase; inhibition, % at 15.6 µM; 350,000 compounds, 0.17% hits;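 active = every replicate shows inhibition of at least 40%; inconclusive = mean inhibition at least 40% but some replicate below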
S100A4 MyoIIA: blocks human S100A4 binding to myosin IIA peptide; P26447; S100A4/TAMRA-MyoIIA peptide fluorescence polarization; inhibition, % at 10.7 µM; 360,000 compounds, 0.14% hits;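 active = mean inhibition of at least 70% across replicates, with every replicate also reaching that level; inconclusive = mean inhibition reaches 70% but some replicates fall short; inactive = mean inhibition below 70%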
Target sequence (P26447 whole entry, looked up): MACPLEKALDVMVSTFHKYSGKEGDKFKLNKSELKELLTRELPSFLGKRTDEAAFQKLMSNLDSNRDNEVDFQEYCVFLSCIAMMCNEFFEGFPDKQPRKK
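Test system – S100A4 monomer (human) · Compound – single-point compound testing · Schedule – 5 min incubation before reading · Probe or stimulus – TAMRA-labelled myosin IIA heavy-chain peptide probe, 5 nM · Benchmarks – neutral control DMSO, positive control TFP · Medium – Calcium-containing HEPES buffer, pH 7.2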
SIRT5 inh: sirtuin-5 (human) deacylase inhibition; Purified SirT5, succinyl-peptide AMC, trypsin-coupled fluorescence; 330,000 compounds, 1.1% hits; AID 652115; inhibition, % at 15 µM; Q9NXA8; in the data active = inhibition above about 15%; inconclusive = no clear call, values can overlap the other calls
Target sequence (Q9NXA8 whole entry, looked up): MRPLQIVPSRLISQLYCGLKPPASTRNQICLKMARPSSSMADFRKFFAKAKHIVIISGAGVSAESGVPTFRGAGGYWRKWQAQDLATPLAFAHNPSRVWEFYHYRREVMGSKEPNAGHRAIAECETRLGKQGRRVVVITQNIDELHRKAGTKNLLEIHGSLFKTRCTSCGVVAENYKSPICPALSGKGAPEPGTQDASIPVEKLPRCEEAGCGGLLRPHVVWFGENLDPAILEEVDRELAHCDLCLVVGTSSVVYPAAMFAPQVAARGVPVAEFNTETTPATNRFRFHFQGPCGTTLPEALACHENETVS
Of the large screens only hits and unclear results are named; the others gave an inactive call; ! = repeats disagree.

CC(Oc1ccc2ccc(=O)oc2c1)C(=O)NCCCn1ccnc1 (centres undefined)	C2C12 statin 96.0
O=C(O)c1cccc2cc(-c3ccccc3)oc(=O)c12	none
O=C(Nc1ccccc1)N1CC(=O)N2[C@H](CO)[C@H](c3ccc(C#CC4CC4)cc3)[C@@H]2C1	none (no result: C2C12 statin)
Cc1cc(C)nc(NC(=O)c2ccc([N+](=O)[O-])o2)n1	DENV2 CPE rescue 92.8
COc1cc(NC(=O)COC(=O)CNC(=O)c2ccc(C)cc2)c(C)cc1[N+](=O)[O-]	SIRT5 inh 20.4 (no result: C2C12 statin, PGC1a acetyl inh)
COc1ccc(-c2cc(OC)c3ccccc3n2)cc1	none (no result: C2C12 statin, DENV2 CPE rescue, S100A4 MyoIIA, SIRT5 inh)
c1ccc(-c2nnc(-c3ccco3)o2)cc1	none (no result: DENV2 CPE rescue, S100A4 MyoIIA, SIRT5 inh)
CCCC(=O)N1C[C@H]2[C@@H](c3ccccc31)[C@@H](CO)N2C(=O)Nc1ccc(F)cc1	DENV2 CPE rescue 28.4
COc1ccc(S(=O)(=O)N(C)C[C@@H]2OCc3cnnn3CCCC(=O)N([C@@H](C)CO)C[C@H]2C)cc1	DENV2 CPE rescue 27.9!
C[C@H](CO)N1C[C@H](C)[C@@H](CN(C)C(=O)Nc2ccc3c(c2)OCO3)Oc2c(NS(=O)(=O)c3ccccc3)cccc2C1=O	DENV2 CPE rescue 28.3!
Cc1ccc(S(N)(=O)=O)cc1	DENV2 CPE rescue 51.9 (no result: SIRT5 inh)
C[C@@H]1CCCCO[C@H](CN(C)C(=O)Cc2ccccc2)[C@H](C)CN([C@H](C)CO)C(=O)c2cc(NS(=O)(=O)c3ccc(Cl)cc3)ccc2O1	none (no result: C2C12 statin)
C[C@@H]1CCCCO[C@H](CN(C)C(=O)Nc2ccc(F)cc2)[C@@H](C)CN([C@@H](C)CO)C(=O)c2cc(NS(C)(=O)=O)ccc2O1	none (no result: C2C12 statin, PGC1a acetyl inh)
COc1ccc2c3c([nH]c2c1)[C@H](CO)N(C(=O)NC(C)C)CC31CCN(C(=O)c2ccccn2)CC1	none (no result: C2C12 statin)
Cc1ccc(C)c(NC(=S)NC(C)C(c2ccccc2)N2CCN(C)CC2)c1 (centres undefined)	none (no result: C2C12 statin)
C[C@@H]1CN([C@@H](C)CO)C(=O)c2cc(NS(=O)(=O)c3ccc(Cl)cc3)ccc2O[C@@H](C)CCCCO[C@@H]1CN(C)C(=O)Cc1ccccc1	none (no result: C2C12 statin)
COc1ccc(C(CC(=O)N2CCCCC2)c2c(OC)cc(OC)c3c(-c4ccccc4)cc(=O)oc23)cc1 (centres undefined)	DENV2 CPE rescue 71 (no result: PGC1a acetyl inh, SIRT5 inh)
Cc1ccc(Nc2ccc(C(=O)O)cc2[N+](=O)[O-])cc1	none (no result: PGC1a acetyl inh)
C[C@@H]1CCCCO[C@H](CN(C)C(=O)Cc2ccccc2)[C@@H](C)CN([C@H](C)CO)C(=O)c2cc(NS(=O)(=O)c3ccc(Cl)cc3)ccc2O1	DENV2 CPE rescue 54 (no result: C2C12 statin)
CC(C)NC(=O)N(C)C[C@@H]1Oc2c(cccc2N(C)C)C(=O)N([C@H](C)CO)C[C@H]1C	DENV2 CPE rescue 27
c1ccc(-c2cc3ccccc3[nH]2)cc1	DENV2 CPE rescue 27
CNC(=O)C[C@@H]1CC[C@@H]2[C@H](COc3ccc(NC(=O)NC4CCCC4)cc3C(=O)N2C)O1	none
N#CC12COC3(CCCCC3C1(C#N)C#N)OC2=N (centres undefined)	S100A4 MyoIIA 79 (no result: C2C12 statin, PGC1a acetyl inh)
C[C@H](O)C#Cc1ccc2c(c1)O[C@@H](CN(C)Cc1ccc(-c3ccccc3)cc1)[C@H](C)CN([C@H](C)CO)S2(=O)=O	SIRT5 inh 28
Cc1noc(C)c1S(=O)(=O)Nc1ccc2c(c1)CC(=O)N([C@@H](C)CO)C[C@H](C)[C@H](CN(C)Cc1ccc(Cl)c(Cl)c1)O2	none
COc1ccc(C(=O)Nc2cc(=O)[nH]c3ncnn23)cc1	DENV2 CPE rescue inconclusive, SIRT5 inh 31.0
CC1(C)CC(=O)N(CC(=O)O)c2ccccc2S1(=O)=O	DENV2 CPE rescue 33.8 (no result: SIRT5 inh)
CCN1C(=O)[C@H]2[C@@H](c3ccc(OC)cc3)N3C(=O)CN(Cc4ccccc4)C(=O)[C@@]3(Cc3ccccc3)[C@H]2C1=O	none (no result: DENV2 CPE rescue, SIRT5 inh)
Cc1cc(Br)c(OCc2ccc(C(=O)N/N=C/c3ccc[nH]3)cc2)c(Br)c1	PGC1a acetyl inh 86.7
COc1ccc(S(=O)(=O)Nc2ccc3c(c2)C(=O)N([C@@H](C)CO)C[C@@H](C)[C@@H](CN(C)C(=O)Nc2c(C)noc2C)OCCCC[C@H](C)O3)cc1	none
Cc1c(Cc2ccc3c(c2)OCO3)sc(NC(=O)c2ccccc2)c1C(N)=O	SIRT5 inh 20.2
CCOc1cc(C=NN2CCCCCC2)ccc1O	SIRT5 inh 31.3
COCC(=O)N1[C@H](C#N)[C@H](c2ccccc2)[C@@H]1CO	none
CN1CCN(CCN2CCn3c2nc2ccccc23)CC1	C2C12 statin 81.3 (no result: DENV2 CPE rescue, S100A4 MyoIIA, SIRT5 inh)
CCCNC(=O)N1[C@H](CO)[C@@H]2c3ccccc3N(C(=O)c3ccc(F)cc3)C[C@@H]21	S100A4 MyoIIA 124.3
C[C@@H]1CN([C@H](C)CO)C(=O)c2cc(NC(=O)CCC(F)(F)F)ccc2O[C@@H]1CN(C)S(=O)(=O)c1ccc(Cl)cc1	none
C/C=C/c1ccc2c(c1)[C@@H]1[C@@H](CCN1C(=O)Cc1cccnc1)[C@H](CO)N2C	none
C=CCCCCCCCCc1nc(=S)[nH][nH]1	C2C12 statin 148.1 (no result: DENV2 CPE rescue, S100A4 MyoIIA, SIRT5 inh)
O=S(=O)(c1ccccc1F)N1CCCCN2[C@@H](CO)[C@H](c3ccc(-c4cncnc4)cc3)[C@@H]2C1	none
COc1ccc2c3c([nH]c2c1)[C@@H](CO)N(Cc1nccs1)CC31CCN(Cc2cccnc2)CC1	none (no result: C2C12 statin)
CCNc1nc(OC)nc(SCC(N)=O)n1	C2C12 statin 69.1 (no result: DENV2 CPE rescue, S100A4 MyoIIA, SIRT5 inh)
COc1ccc(NC(=O)Nc2cccc3c2O[C@H](CN(C)C(=O)Nc2ccc(OC)cc2)[C@@H](C)CN([C@@H](C)CO)C3=O)cc1	DENV2 CPE rescue 144.1
C[C@@H]1CN([C@H](C)CO)C(=O)Cc2cc(NC(=O)C3CC3)ccc2O[C@H]1CN(C)C(=O)NC1CCCCC1	none
CC(C)n1c(=S)[nH]c2cc(Cl)ccc21	PGC1a acetyl inh 69
COc1ccc(S(=O)(=O)N(C)C[C@@H]2OCCCC[C@@H](C)Oc3ccc(NC(=O)c4ccccc4)cc3C(=O)N([C@@H](C)CO)C[C@@H]2C)cc1	DENV2 CPE rescue 29 (no result: C2C12 statin)
CC(C)NC(=O)N(C)C[C@H]1Oc2ncc(-c3ccccc3F)cc2C(=O)N([C@H](C)CO)C[C@H]1C	none
C[C@H]1CCCCO[C@@H](CN(C)C(=O)NC2CCCCC2)[C@@H](C)CN([C@@H](C)CO)C(=O)c2cc(NS(=O)(=O)c3ccccc3)ccc2O1	DENV2 CPE rescue 30 (no result: C2C12 statin)
CC[n+]1c(/C=C/c2c[nH]c3ccccc23)ccc2cc(C)ccc21	S100A4 MyoIIA 128.8 (no result: C2C12 statin, PGC1a acetyl inh)
Nc1nn(S(=O)(=O)c2cccc3nsnc23)cc1-c1ccc(Br)cc1	C2C12 statin 95.5 (no result: DENV2 CPE rescue, S100A4 MyoIIA, SIRT5 inh)
O=C(C1CC1)N1CC(=O)N2[C@H](CO)[C@@H](c3ccc(-c4cccnc4)cc3)[C@H]2C1	none (no result: C2C12 statin)
COCCn1c(C(=O)N2CCCC2)cc2c1C[C@H]1CN(C(=O)c3ccccc3)[C@@](Cc3ccc(F)cc3)(C(=O)OC)[C@@H]21	DENV2 CPE rescue 63.9 (no result: C2C12 statin, PGC1a acetyl inh, SIRT5 inh)
O=C(CCC(=O)N1CCOc2ccccc21)NC1CCCCCC1	none
C=CC[C@H](CC(=O)N(CCO)Cc1ccccc1)C(=O)N[C@@H](COC(=O)[C@H](CC=C)CC(=O)OC(C)(C)C)Cc1c[nH]c2ccccc12	SIRT5 inh 26.5 (no result: PGC1a acetyl inh)
CCSCCOC(=O)C1=C(C)NC(=O)NC1c1cc(OC)ccc1OC (centres undefined)	C2C12 statin 98.9 (no result: DENV2 CPE rescue, S100A4 MyoIIA, SIRT5 inh)
